Measurements pooled from the literature.
Each line is one published result; the experiments were not run side by side.
Target: Serine/threonine-protein kinase MARK1 (MARK1, Homo sapiens, UniProt Q9P0L2)

SMILES | assay | conditions | quantity | result
Cc1nn(CC(F)(F)F)cc1Nc1nccc(NCc2ccc(S(N)(=O)=O)cc2)n1 | enzyme activity, inhibitor, radiometric | 1 µM | remaining activity | 107%
C#Cc1cccc(Nc2ncnc3cc(OCCOC)c(OCCOC)cc23)c1 | cell-free assay | 0.5 µM | remaining signal | 130%
Brc1cnc(Nc2cccc(CN3CCOCC3)c2)nc1NCCc1c[nH]cn1 | enzyme activity, inhibitor, radiometric | 1 µM | remaining activity | -3%
CNc1cccc2cc(C(=O)Nc3ccc(C(=O)O)cc3)c(=O)[nH]c12 | enzyme activity, inhibitor | 10 µM | inhibition | -26%
COc1cc(/C=C/C(=O)CC(=O)/C=C/c2ccc(O)c(OC)c2)ccc1O | enzyme activity, inhibitor | 1 µM | activity vs control | 79%
CO[C@@H](C)c1c(Nc2ccc([C@@H](N(C)C(=O)C3CCS(=O)(=O)CC3)C(F)(F)F)cc2)cnc2cc(Cl)nn12 | cell-free assay, competition with immobilised ligand | 1 µM | remaining binding | 81%
Cc1ccc(NC(=O)c2ccc(C)c(C(F)(F)F)c2)cc1C#Cc1nn(C2CCC(O)CC2)c2ncnc(N)c12 (centres unmarked) | cell-free assay | 10 µM | remaining signal | 94%
COc1cc2ncnc(Nc3ccc(Oc4ccccc4)c(C)c3C)c2cc1OC | enzyme activity, inhibitor | 1 µM | inhibition | 2%
CC/C(=N\NC(=O)NCc1cccc(O)c1)c1ccc(O)c(C)c1O | enzyme activity, inhibitor | 0.1 µM | inhibition | -2.5%
N#CCCc1ccc2c(c1)-c1[nH]c3ccc([N+](=O)[O-])cc3c1CC(=O)N2 | cell-free assay | 0.5 µM | remaining signal | 67.4%
CCCS(=O)(=O)Nc1ccc(F)c(C(=O)c2c[nH]c3ncc(-c4ccc(Cl)cc4)cc23)c1F | enzyme activity, inhibitor | 1 µM | inhibition | < 10%
CCN(CC)CCNC(=O)c1c(C)[nH]c(/C=C2\C(=O)Nc3ccc(F)cc32)c1C | enzyme activity, inhibitor | 10 µM | inhibition | 92%
O=C(NCc1ncc(C(F)(F)F)cc1Cl)c1ccc2c(c1)C1(CCS(=O)(=O)CC1)[C@H](C1CC1)N2S(=O)(=O)c1ccc(F)cc1 | cell-free assay, competition with immobilised ligand | 1 µM | remaining binding | 100%
FC(F)(F)Oc1cccc(-c2cnc3ccc(-c4ccncc4)nn23)c1 | enzyme activity, inhibitor, radiometric | 5 µM | activity vs control | 95%
c1cc(CN2CCOCC2)cc(Nc2nccc(NCCc3cnc[nH]3)n2)c1 | enzyme activity, inhibitor, radiometric | 1 µM | remaining activity | 75%
COc1cc(Nc2cnc(C#N)c(O[C@H](C)CN(C)C)n2)ncc1-c1cnn(C)c1 | enzyme activity, inhibitor, radiometric | 1 µM | remaining activity | 95%

SMILES | assay | conditions | quantity | result
Nc1ncnc2occ(-c3ccc(NC(=O)Nc4cc(C(F)(F)F)ccc4F)cc3)c12 | cell-free assay, inhibitor | 20 µM | remaining signal | 34%
O=C1Nc2ccc(Cl)cc2C1=Cc1cc(Cl)c(O)c(Cl)c1 | cell-free assay | 0.5 µM | remaining signal | 89.5%
CCCCN(CCCC)C(=O)CN1C[C@@H](c2cc(OC)c3c(c2)OCO3)[C@H](C(=O)O)[C@H]1CC(C)(C)CCC | cell-free assay, competition with immobilised ligand | 1 µM | remaining binding | 88.7%
NS(=O)(=O)c1ccc(CNc2nc(Nc3cccc(NC(=O)N4CCCC4)c3)ncc2Br)cc1 | enzyme activity, inhibitor, radiometric | 1 µM | remaining activity | 57%
CS(=O)(=O)NCC[C@H](NC(=O)c1cncc2c1cnn2-c1ccc(F)cc1)c1ccnc(S(C)(=O)=O)c1 | cell-free assay, competition with immobilised ligand | 1 µM | remaining binding | 92%
Cc1ccc(Nc2nccc(N(C)c3ccc4c(C)n(C)nc4c3)n2)cc1S(N)(=O)=O | enzyme activity, inhibitor | 0.3 µM | inhibition | 19%
O=C(NCCCNc1nc(Nc2cccc(NC(=O)N3CCCC3)c2)ncc1C1CC1)C1CCC1 | enzyme activity, inhibitor, radiometric | 1 µM | remaining activity | -4%
C[C@H](c1ccnc(Nc2nc3ccc(-c4cc(N(C)C)ncn4)cc3[nH]2)c1)N1CCN(C(=O)CC(F)(F)F)CC1 | cell-free assay, competition with immobilised ligand | 0.1 µM | remaining binding | 100%
CNC(=O)c1cc(Oc2ccc(NC(=O)Nc3ccc(Cl)c(C(F)(F)F)c3)cc2)ccn1 | enzyme activity, inhibitor | 10 µM | inhibition | 8%
C[S+]([O-])c1ccc(-c2nc(-c3ccncc3)c(-c3ccc(F)cc3)[nH]2)cc1 (centres unmarked) | cell-free assay | 0.5 µM | remaining signal | 105%
O=S(=O)(NC1CCC(c2cc(F)ccc2F)(S(=O)(=O)c2ccc(Cl)cc2)CC1)C(F)(F)F (centres unmarked) | cell-free assay, competition with immobilised ligand | 1 µM | remaining binding | 100%
O=C(NCCCNc1ccnc(Nc2cccc(NC(=O)N3CCCC3)c2)n1)C1CCC1 | enzyme activity, inhibitor, radiometric | 1 µM | remaining activity | 72%
CC(=O)C1=C(C)N(c2cccc(C(F)(F)F)c2)C(=O)N[C@@H]1c1ccc(C#N)nc1 | cell-free assay, competition with immobilised ligand | 1 µM | remaining binding | 100%
Cc1nn(CC(F)(F)F)cc1Nc1ncc(Br)c(NCCc2cnc[nH]2)n1 | enzyme activity, inhibitor, radiometric | 1 µM | remaining activity | 49%
COc1cc(-c2cn(C3CCc4ccccc4N(CC(F)(F)F)C3=O)nn2)ccc1-n1ccc(C)n1 (centres unmarked) | cell-free assay, competition with immobilised ligand | 1 µM | remaining binding | 99%
Cc1nn(CC(F)(F)F)cc1Nc1ncc(Br)c(NCc2ccc(S(N)(=O)=O)cc2)n1 | enzyme activity, inhibitor, radiometric | 1 µM | remaining activity | 90%
